ChEMBL document CHEMBL1121643, “Pyrazolo[5,1-b]quinazolin-9-ones: a new series of antiallergic agents” (1981)
Calls of active or inactive are those of the source. The rule behind the calls is not given here.

Legend:
Rattus norvegicus [1] = test: Inhibition of passive cutaneous anaphylaxis (PCA) reaction in rats by intraperitoneal administration of 5 mg/kg; format: functional; settings: ip
In short: (§1)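 Rats were sensitized by intradermal antiserum dilutions at several dorsal sites. After 48 h they were challenged iv with 1 mg ovalbumin in 1 mL saline containing 0.25% Evans blue. Drug was suspended in 1% gum tragacanth in saline and given ip or orally 10–15 min before challenge. Rats were killed 30 min later and the mean orthogonal wheal diameter was measured.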

Rattus norvegicus [2] = test: Inhibition of passive cutaneous anaphylaxis (PCA) reaction in rats, peroral administration 5 mg/kg; format: functional; settings: route oral; in short: as §1
Rattus norvegicus [3] = test: Ability to inhibit the passive cutaneous anaphylaxis (PCA) reaction in rats by intravenous administration of 0.5 mg/kg; format: functional
In short: (§2)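 Rats were given intradermal antiserum dilutions on the back. At 48 h, drug dissolved in the challenge solution (1 mg ovalbumin, 0.25% Evans blue, 1 mL saline) was injected iv with the antigen; sodium bicarbonate in slight molar excess was used if needed. Wheal diameters were read 30 min later and plotted against antiserum concentration, with the least-squares line extrapolated to a zero-antiserum base value. Five rats per group.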

Rattus norvegicus [4] = test: Ability to inhibit the passive cutaneous anaphylaxis (PCA) reaction in rats by peroral administration of 2 mg/kg; format: functional; in short: as §1
Rattus norvegicus [5] = test: Inhibition of the passive cutaneous anaphylaxis (PCA) reaction in rats by intravenous administration of 0.01 mg/kg; format: functional; in short: as §2
Rattus norvegicus [6] = test: Ability to inhibit the passive cutaneous anaphylaxis (PCA) reaction in rats by intraperitoneal administration of 1 mg/kg; format: functional; settings: ip; in short: as §1
Rattus norvegicus [7] = test: Inhibition of the passive cutaneous anaphylaxis (PCA) reaction in rats by intravenous administration of 0.1 mg/kg; format: functional; in short: as §2
Rattus norvegicus [8] = test: Ability to inhibit the passive cutaneous anaphylaxis (PCA) reaction in rats by peroral administration; Inactive; format: functional, organism-based; in short: as §1
Rattus norvegicus [9] = test: Ability to inhibit the passive cutaneous anaphylaxis (PCA) reaction in rats by intravenous administration of 1.5 mg/kg; format: functional; in short: as §2
Rattus norvegicus [10] = test: Ability to inhibit the passive cutaneous anaphylaxis (PCA) reaction in rats by peroral administration of 10 mg/kg; format: functional; settings: route oral; in short: as §1
Rattus norvegicus [11] = test: Ability to inhibit the passive cutaneous anaphylaxis (PCA) reaction in rats by peroral administration of 1 mg/kg; format: functional; settings: route oral; in short: as §1
Rattus norvegicus [12] = test: Ability to inhibit the passive cutaneous anaphylaxis (PCA) reaction in rats by intravenous administration of 0.01 mg/kg; format: functional; in short: as §2
Rattus norvegicus [13] = test: Ability to inhibit the passive cutaneous anaphylaxis (PCA) reaction in rats by intravenous administration of 0.001 mg/kg; format: functional; in short: as §2
Rattus norvegicus [14] = test: Ability to inhibit the passive cutaneous anaphylaxis (PCA) reaction in rats by intravenous administration of 0.005 mg/kg; format: functional; in short: as §2
Rattus norvegicus [15] = test: Ability to inhibit the passive cutaneous anaphylaxis (PCA) reaction in rats by peroral administration; format: functional; in short: as §1
Rattus norvegicus [16] = test: Ability to inhibit the passive cutaneous anaphylaxis (PCA) reaction in rats by peroral administration of 5 mg/kg; format: functional; settings: route oral; in short: as §1
Rattus norvegicus [17] = test: Ability to inhibit the passive cutaneous anaphylaxis (PCA) reaction in rats by intraperitoneal administration of 5 mg/kg; format: functional; settings: ip; in short: as §1

Row | Structure (SMILES) | inhibition in vivo at 5 mg/kg (Rattus norvegicus [1]) | inhibition in vivo at 5 mg/kg (Rattus norvegicus [2]) | further results
1 | CCOC(=O)c1cc2n(CC)c3ccc(Cl)cc3c(=O)n2n1 | 100% |  | 
2 | Cn1c2ccc(Cl)cc2c(=O)n2nc(-c3nn[nH]n3)cc12 | 100% | 0% | inhibition in vivo at 0.5 mg/kg (Rattus norvegicus [3]): 100%; inhibition in vivo at 2 mg/kg (Rattus norvegicus [4]; route oral): 39%; inhibition in vivo at 0.01 mg/kg (Rattus norvegicus [5]): 17%
3 | Cn1c2ccc(NC(=O)c3ccccc3)cc2c(=O)n2nc(C(=O)O)cc12 | 54% | 1% | 
4 | Cc1cccc2c(O)n3nc(C(=O)Nc4nn[nH]n4)cc3nc12 | 100% | 9% | 
5 | Cn1c2ccc(Cl)cc2c(=O)n2nc(C(=O)O)cc12 |  |  | inhibition in vivo at 0.5 mg/kg (Rattus norvegicus [3]): 70%; inhibition in vivo at 2 mg/kg (Rattus norvegicus [4]; read-out: Inhibition, route oral): 9%; inhibition in vivo at 1 mg/kg (Rattus norvegicus [6]; read-out: Inhibition): 59%
6 | O=C(O)c1cc2nc3c(O)cccc3c(O)n2n1 | 100% |  | inhibition in vivo at 0.1 mg/kg (Rattus norvegicus [7]): 75%
7 | Oc1c2cc(Cl)ccc2nc2cc(-c3nn[nH]n3)nn12 | 25% | 1% | 
8 | O=C(O)c1cc2nc3cccc(C(F)(F)F)c3c(O)n2n1 | 100% | 10% | 
9 | Nc1ccc2nc3cc(C(=O)O)nn3c(O)c2c1 | 38% | 16% | 
10 | O=C(O)c1cc(=O)c2c(OCC(O)COc3cccc4oc(C(=O)O)cc(=O)c34)cccc2o1 [CROMOLYN SODIUM] |  |  | inhibition (Rattus norvegicus [8]): inactive; inhibition in vivo at 1.5 mg/kg (Rattus norvegicus [9]): 50%
11 | Cc1cc2n(C)c3ccc(C(=O)O)cc3c(=O)n2n1 |  |  | inhibition in vivo at 0.5 mg/kg (Rattus norvegicus [3]): 21%; inhibition in vivo at 2 mg/kg (Rattus norvegicus [4]; route oral): 9%
12 | CCOC(=O)c1cc2nc3ccccc3c(O)n2n1 | 74% | 0% | 
13 | Cc1cccc2c(O)n3nc(C(=O)O)cc3nc12 | 58% | 0% | 
14 | COc1ccc2nc3cc(C(=O)Nc4nn[nH]n4)nn3c(O)c2c1 | 80% |  | inhibition in vivo at 10 mg/kg (Rattus norvegicus [10]): 43%; inhibition in vivo at 0.1 mg/kg (Rattus norvegicus [7]): 90%
15 | Cn1c2ccc(N)cc2c(=O)n2nc(C(=O)O)cc12 | 84% | 0% | inhibition in vivo at 0.1 mg/kg (Rattus norvegicus [7]): 16%
16 | COc1cccc2c(=O)n3nc(C(=O)O)cc3n(C)c12 | 60% |  | 
17 | O=C(O)c1cc2nc3ccc(O)cc3c(O)n2n1 | 100% | 0% | 
18 | O=C(Nc1nn[nH]n1)c1cc2nc3ccc(Cl)cc3c(O)n2n1 | 22% | 8% | 
19 | O=C(O)c1cc2nc3cc(Cl)c(Cl)cc3c(O)n2n1 | 9% | 0% | 
20 | COc1ccc2c(c1)c(=O)n1nc(-c3nn[nH]n3)cc1n2C | 100% | 0% | inhibition in vivo at 0.5 mg/kg (Rattus norvegicus [3]): 100%
21 | COc1ccc2nc3cc(-c4nn[nH]n4)nn3c(O)c2c1 | 87% |  | inhibition in vivo at 1 mg/kg (Rattus norvegicus [11]): 21%
22 | CCCOc1cccc2c(=O)n3nc(C(=O)O)cc3n(CCC)c12 | 72% |  | 
23 | Cn1c2ccccc2c(=O)n2nc(-c3nn[nH]n3)cc12 | 91% | 0% | inhibition in vivo at 0.5 mg/kg (Rattus norvegicus [3]): 84%; inhibition in vivo at 2 mg/kg (Rattus norvegicus [4]; route oral): 52%; inhibition in vivo at 0.1 mg/kg (Rattus norvegicus [7]): 0%
24 | COc1ccc2c(c1)c(=O)n1nc(C(=O)O)cc1n2C | 81% | 4% | inhibition in vivo at 0.5 mg/kg (Rattus norvegicus [3]): 100%; inhibition in vivo at 0.01 mg/kg (Rattus norvegicus [5]): 23%
25 | Cn1c2ccc(F)cc2c(=O)n2nc(C(=O)O)cc12 | 83% |  | inhibition in vivo at 0.5 mg/kg (Rattus norvegicus [3]): 84%; inhibition in vivo at 2 mg/kg (Rattus norvegicus [4]; route oral): 40%
26 | O=C(O)c1cc2nc3ccc(F)cc3c(O)n2n1 | 95% | 16% | inhibition in vivo at 0.01 mg/kg (Rattus norvegicus [5]): 2%; inhibition in vivo at 0.1 mg/kg (Rattus norvegicus [7]): 62%

Row | Structure (SMILES) | inhibition in vivo at 5 mg/kg (Rattus norvegicus [1]) | inhibition in vivo at 5 mg/kg (Rattus norvegicus [2]) | further results
27 | Cn1c2ccc(F)cc2c(=O)n2nc(-c3nn[nH]n3)cc12 | 100% | 8% | inhibition in vivo at 2 mg/kg (Rattus norvegicus [4]; route oral): 27%; inhibition in vivo at 0.01 mg/kg (Rattus norvegicus [5]): 10%; inhibition in vivo at 0.1 mg/kg (Rattus norvegicus [7]): 100%
28 | O=C(O)c1cc2n(Cc3ccccc3)c3ccc(Cl)cc3c(=O)n2n1 |  | 7% | 
29 | COc1cccc2nc3cc(C(=O)Nc4nn[nH]n4)nn3c(O)c12 | 100% | 18% | 
30 | Cc1ccc2c(c1)c(=O)n1nc(C(=O)O)cc1n2C |  |  | inhibition in vivo at 0.5 mg/kg (Rattus norvegicus [3]): 55%; inhibition in vivo at 2 mg/kg (Rattus norvegicus [4]; route oral): 25%
31 | O=C(Nc1nn[nH]n1)c1cc2n(Cc3ccccc3)c3ccc(Cl)cc3c(=O)n2n1 | 3% | 0% | 
32 | Cc1ccc2nc3cc(C(=O)O)nn3c(O)c2c1 | 100% | 0% | 
33 | COc1cc2c(=O)n3nc(C(=O)O)cc3n(C)c2cc1OC | 100% | 6% | 
34 | Oc1c2ccccc2nc2cc(-c3nn[nH]n3)nn12 | 26% | 0% | 
35 | O=C(O)c1ccc2c(O)n3nc(C(=O)O)cc3nc2c1 | 74% |  | inhibition in vivo at 0.1 mg/kg (Rattus norvegicus [7]): 56%
36 | COc1ccc2nc3cc(C(=O)O)nn3c(O)c2c1 | 94% | 0% | inhibition in vivo at 0.01 mg/kg (Rattus norvegicus [5]): 30%
37 | CCn1c2ccc(Cl)cc2c(=O)n2nc(C(=O)O)cc12 |  |  | inhibition in vivo at 0.1 mg/kg (Rattus norvegicus [7]): 16%
38 | O=C(O)c1cc2nc3ccccc3c(O)n2n1 | 100% | 5% | inhibition in vivo at 1 mg/kg (Rattus norvegicus [11]): 23%; inhibition in vivo at 0.01 mg/kg (Rattus norvegicus [12]): 0%; inhibition in vivo at 0.1 mg/kg (Rattus norvegicus [7]): 54%; inhibition in vivo at 1 mg/kg (Rattus norvegicus [6]): 55%
39 | COc1cccc2c(O)n3nc(C(=O)O)cc3nc12 | 70% | 79% | inhibition in vivo at 0.001 mg/kg (Rattus norvegicus [13]): 8%; inhibition in vivo at 10 mg/kg (Rattus norvegicus [10]): 62%; inhibition in vivo at 0.005 mg/kg (Rattus norvegicus [14]): 31%; inhibition in vivo at 0.01 mg/kg (Rattus norvegicus [5]): 74%; inhibition in vivo at 0.1 mg/kg (Rattus norvegicus [7]): 100%
40 | COc1cc2nc3cc(C(=O)Nc4nn[nH]n4)nn3c(O)c2cc1OC | 100% | 0% | 
41 | CC(=O)Nc1ccc2c(c1)c(=O)n1nc(C(=O)O)cc1n2C |  | 0% | 
42 | COc1cccc2c(O)n3nc(-c4nn[nH]n4)cc3nc12 | 27% | 3% | 
43 | Cn1c2ccccc2c(=O)n2nc(C(=O)Nc3nn[nH]n3)cc12 | 51% |  | Inhibition (Rattus norvegicus [15]): 0%
44 | O=C(O)c1ccc2nc3cc(C(=O)O)nn3c(O)c2c1 | 21% | 7% | 
45 | COc1cc2nc3cc(C(=O)O)nn3c(O)c2cc1OC | 97% | 5% | inhibition in vivo at 0.01 mg/kg (Rattus norvegicus [5]): 16%; inhibition in vivo at 0.1 mg/kg (Rattus norvegicus [7]): 100%
46 | COc1cccc2nc3cc(C(=O)O)nn3c(O)c12 | 62% | 18% | 
47 | O=C(O)c1cc2nc3ccc(Cl)cc3c(O)n2n1 | 45% | 0% | 
48 | O=C(Nc1nn[nH]n1)c1cc2nc3ccc(O)cc3c(O)n2n1 | 100% |  | inhibition in vivo at 0.1 mg/kg (Rattus norvegicus [7]): 90%
49 | CSc1ccc2nc3cc(C(=O)Nc4nn[nH]n4)nn3c(O)c2c1 | 90% |  | 
50 | Cn1c2ccccc2c(=O)n2nc(C(=O)O)cc12 |  |  | inhibition in vivo at 5 mg/kg (Rattus norvegicus [16]): 40%; inhibition in vivo at 0.5 mg/kg (Rattus norvegicus [3]): 100%; inhibition in vivo at 5 mg/kg (Rattus norvegicus [17]): 100%
51 | O=C(Nc1nn[nH]n1)c1cc2nc3ccccc3c(O)n2n1 | 100% | 1% | 
52 | COc1cccc2c(O)n3nc(C(=O)Nc4nn[nH]n4)cc3nc12 | 100% | 14% | 
